# High-throughput results deposited in PubChem by several laboratories.
# Only some compounds are listed: those with a hit (about 3.8% of all), similar ones and a draw of the others.
# RAM inhibit – blocks the yeast RAM network. S. cerevisiae dse1pr::URA3 reporter, 5-FOA growth OD615, 2 d; analog-sensitive cbk1-as2 kinase mutant strain. inhibition, % at 50 µM. 190,000 tested, 1.8% active. AID 868;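 active means inhibition above a set limit, 3 SD over mean compound inhibition, cut at about 8.4% in these data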;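 further: inhibition rescues growth on 5-FOA so higher OD means more RAM inhibition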
# SDO1 yeast rescue – restores growth of sdo1-depleted yeast; 140,000 tested, 0.21% active; z-score at 10 µM; S. cerevisiae sdo1-depleted JHY4D growth rescue, OD600 30 h; active compounds read high; pdr5 snq2 efflux-pump mutant strain;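 active means z-score above 3 at both the 24 hr and the 30 hr optical density reads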
# Yeast growth inh – yeast BB579 growth reduction in restrictive medium; inhibition, % at 10 µM; S. cerevisiae BB579 growth, OD615, 48 h; AID 804; 140,000 tested, 0.51% active;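 active means inhibition above a set limit, 3 SD over the mean compound inhibition, cut at about 44% in these data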
#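 test system = yeast BB579 (DeaD) | buffer or medium = restrictive CSMM-D medium | doses = single compound dose of 10 µM, 0.25% DMSO final | times = 4 h preincubation and 48 h exposure at 30 °C | technique = culture absorbance at 615 nm | benchmarks = amphotericin B 10 µg/mL, positive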
# Measles CPE – protection of cells from measles virus; Measles virus-infected cells, CPE protection, absorbance; protection (pct of control), % at 4 µM; 140,000 tested, 1.5% active; AID 841; in the data active means protection mostly above about 24%, no sharp cut-off; inactive means mostly below about 26%
# Yeast lifespan up – extends the lifespan of yeast. AID 775. 130,000 tested, 0.68% active. inhibition of the nicotinamide effect, % at 10 µM. S. cerevisiae growth with nicotinamide, OD615; deaD strain in restrictive glucose medium;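 active means inhibition above a set limit, placed 3 SD over the median of all compounds, cut at about 26% in these data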
#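 Test system: DeaD-strain S. cerevisiae / Buffer or medium: restrictive glucose medium / Also added: nicotinamide 1.5 mM / Doses: one concentration, 10 µM, DMSO 0.25% / Schedule: 48 h at 30 °C / Signal: OD615 measurement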
# A number is an active result; 0 = inactive; - = no result given.
SMILES,RAM inhibit,SDO1 yeast rescue,Yeast growth inh,Measles CPE,Yeast lifespan up
CCOC(=O)N1CCN(CC(O)COC(CC)c2ccccc2)CC1 (centres undefined),0,0,0,47,0
COc1ccc(/C=C/c2nnc(NC(=O)CSc3ccc(Cl)cc3)s2)cc1,0,0,0,0,0
O=S(=O)(c1ccc(NC(=S)NCc2ccco2)cc1)N1CCCC1,0,0,0,0,0
O=C1C(=C2SCCCS2)CC/C1=C\c1ccc(F)cc1,0,0,0,44,0
CCCc1ccc(Oc2c(-c3ccc(O)c(C)c3O)n[nH]c2C)cc1,9.1,0,99,0,0
COc1cc2c(cc1OC)CN(C1CC(=O)N(c3c(C)cccc3C)C1=O)CC2 (centres undefined),0,-,-,-,-
CN=C1S/C(=C\c2ccc(N3CCOCC3)cc2C)C(=O)N1C,0,0,0,0,0
COc1ccc(C(=O)N2CCc3ccccc32)cc1,0,0,0,28,-
COc1cc(NC(=S)NC(=O)C(C)C)ccc1NC(=O)c1cc2ccccc2o1,9.5,-,-,-,-
CCOc1ccc(-n2c(SCC(=O)Nc3cc(C)on3)nnc2-c2c[nH]c3ccccc23)cc1,8.6,0,0,0,0
Cc1cc(C)nc(-n2cc(C(=O)c3cc(F)ccc3O)cn2)n1,0,0,0,0,30
CCCc1cc(=O)[nH]c(SCC(=O)N(C)C2CCS(=O)(=O)C2)n1 (centres undefined),0,0,0,0,0
O=S(=O)(NCCCc1ccccc1)c1ccccc1,0,0,0,35,0
O=C(CSc1ccccc1C(=O)O)NCc1ccc(Cl)cc1,0,0,0,40,0
O=C(/C=C/c1ccccc1[N+](=O)[O-])N1CCN(c2ccccc2F)CC1,8.5,-,-,-,-
NNS(=O)(=O)c1ccc(Cc2ncc(C(F)(F)F)cc2Cl)s1,0,0,0,0,0
COCCNC(=O)C(=O)NNS(=O)(=O)c1ccc2ccccc2c1,0,-,-,-,-
Cc1cc(N=Cc2c(O)ccc3ccccc23)no1,0,0,0,0,43
O=C(CSc1ncn[nH]1)Nc1cc(S(=O)(=O)N2CCCC2)ccc1Cl,0,-,-,-,-
Cc1ccnc2nc(C(=O)NCc3cccs3)nn12,0,0,0,0,0
O=C1C2C3C=CC(C3)C2C(=O)N1Cc1ccc(CN2C(=O)C3C4C=CC(C4)C3C2=O)cc1 (centres undefined),0,0,0,38,0
COc1cc(S(=O)(=O)N(C)C2CCCCC2)c(C)cc1C,0,-,-,-,-
COc1ccc2cc(C#N)c(N3CCN(C(=O)c4ccccc4C)CC3)nc2c1,8.8,-,-,-,-
CCOC(=O)C1CCN(C(c2cccnc2)c2c(NC(=O)c3ccco3)sc(C)c2C)CC1 (centres undefined),0,0,0,67,0
O=C(Cc1c2ccccc2nc2ccccc12)c1ccccc1,0,0,0,20,0
SMILES,RAM inhibit,SDO1 yeast rescue,Yeast growth inh,Measles CPE,Yeast lifespan up
CC(=O)OC1c2ccccc2C(=O)N1Cc1ccccc1Cl (centres undefined),0,0,0,0,0
N#Cc1c(NC(=O)CSc2nc3ccccc3s2)sc2c1CCCC2,0,0,0,0,0
Cc1c(Cl)c([N+](=O)[O-])nn1CC(=O)NC(C)C1CC2CCC1C2 (centres undefined),0,0,0,48,0
CN(C(=O)c1ccc(OC2CCN(CCc3ccccc3)CC2)cc1)C1CCCCC1,0,-,-,-,-
COc1ccccc1NC(=O)CSc1nnc(CCNC(=O)c2ccc(C)cc2)n1C,0,-,-,-,-
Cc1ccc(S(=O)(=O)N2CCCCC2)cc1NC(=O)COC(=O)c1c(F)cccc1F,0,-,-,-,-
C=CCn1c(C)cc(C(=O)CSc2nc3ccccc3c(=O)[nH]2)c1C,0,0,0,0,69
O=C(CCc1ccccc1)NC(=S)NCc1ccco1,0,-,-,-,-
CCCCCCCCNC(=O)/C(C#N)=C/c1ccc2c(c1)OCCO2,9.4,0,0,0,0
O=C(c1ccc(Cl)cc1)c1c[nH]c(C(=O)C(Cl)(Cl)Cl)c1,0,0,84,0,0
Cc1ccc(C2c3sc(=O)[nH]c3SC3C(=O)NC(=O)C32)cc1 (centres undefined),0,0,0,0,0
O=c1c(Cl)c(NCc2ccc(F)cc2)cnn1C12CC3CC(CC(C3)C1)C2,0,0,0,36,0
Cc1occc1C(=O)NNC(=O)c1ccccc1F,0,-,-,-,-
CCc1ccc(-n2cccc2/C=C2/C(=N)N3C(=NC2=O)SN=C3S(C)(=O)=O)cc1,11,-,-,-,-
